Measured values: ChEMBL document CHEMBL5724801, “EUbOPEN Chemogenomics Library - Multiplex” (2024)
Several values for one entry are separate records, joined by “and”; a condition that tells them apart may be missing. Equal entries are not always repeated.

System: U2OS
Assay: Multiplex assay against U2OS
Assay type: toxicity, cell-based
Conditions: human
Procedure, shortened: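 At seeding, live cells were stained with Hoechst33342, BioTracker Green Microtubule Cytoskeleton Dye, MitoTracker Red and Annexin V Alexa Fluor 680. After compound addition they were imaged on a CQ1 microscope at 37°C and 5% CO2, and CellPathfinder machine-learning gating sorted them into Hoechst high-intensity objects or normal cells, with normal cells further split into healthy, pyknosed or fragmented nuclei and pyknosed cells into mitotic or apoptotic. Tubulin, mitochondrial-mass and membrane-permeability phenotypes are given as per cents of cells with healthy nuclei.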

[1] = 12 h, 1 µM, compound concentration 1 uM
[2] = 12 h, 10 µM, compound concentration 10 uM
[3] = 24 h, 1 µM, compound concentration 1 uM
[4] = 24 h, 10 µM, compound concentration 10 uM
[5] = 48 h, 1 µM, compound concentration 1 uM
[6] = 48 h, 10 µM, compound concentration 10 uM

Structure (SMILES): COc1cc(/C=C(\C#N)C(=O)Nc2nnc(C(F)(F)F)s2)ccc1OCc1ccc(C(F)(F)F)cc1C(F)(F)F
- Population Apoptotic (%) [1]: 22.22% and 38.1%
- Population Fragmented Nuclei (%) [1]: 1.99% and 4.9%
- Population Healthy Nuclei (%) [1]: 89.05% and 80.42%
- Population Hoechst High Intensity Objects (%) [1]: 0%
- Population Membrane Permeable-Phenotype (%) [1]: 0.84% and 2.61%
- Population Mitochondria Different-Phenotype (%) [1]: 0.28% and 6.09%
- Population Mitotic Cells (%) [1]: 77.78% and 61.9%
- Population Normal (%) [1]: 100%
- Population Pyknosed Nuclei (%) [1]: 8.96% and 14.69%
- Population Tubulin-Different-Phenotype (%) [1]: 0.56% and 0%
- Total Cell Count [1]: 402 and 143
- Population Apoptotic (%) [2]: 36.59% and 47.06%
- Population Fragmented Nuclei (%) [2]: 1.77% and 5.29%
- Population Healthy Nuclei (%) [2]: 87.88% and 85.71%
- Population Hoechst High Intensity Objects (%) [2]: 0%
- Population Membrane Permeable-Phenotype (%) [2]: 0.57% and 6.17%
- Population Mitochondria Different-Phenotype (%) [2]: 0.29% and 3.09%
- Population Mitotic Cells (%) [2]: 63.41% and 52.94%
- Population Normal (%) [2]: 100%
- Population Pyknosed Nuclei (%) [2]: 10.35% and 8.99%
- Population Tubulin-Different-Phenotype (%) [2]: 1.72% and 0%
- Total Cell Count [2]: 396 and 189
- Population Apoptotic (%) [3]: 43.86% and 43.48%
- Population Fragmented Nuclei (%) [3]: 1.6% and 6.28%
- Population Healthy Nuclei (%) [3]: 88.24% and 81.68%
- Population Hoechst High Intensity Objects (%) [3]: 0%
- Population Membrane Permeable-Phenotype (%) [3]: 0.81% and 3.85%
- Population Mitochondria Different-Phenotype (%) [3]: 0% and 5.13%
- Population Mitotic Cells (%) [3]: 56.14% and 56.52%
- Population Normal (%) [3]: 100%
- Population Pyknosed Nuclei (%) [3]: 10.16% and 12.04%
- Population Tubulin-Different-Phenotype (%) [3]: 0.81% and 0.64%
- Total Cell Count [3]: 561 and 191
- Population Apoptotic (%) [4]: 52.08% and 57.69%
- Population Fragmented Nuclei (%) [4]: 0.74% and 3.08%
- Population Healthy Nuclei (%) [4]: 90.41% and 85.46%
- Population Hoechst High Intensity Objects (%) [4]: 0%
- Population Membrane Permeable-Phenotype (%) [4]: 1.43% and 7.22%
- Population Mitochondria Different-Phenotype (%) [4]: 0% and 1.03%
- Population Mitotic Cells (%) [4]: 47.92% and 42.31%
- Population Normal (%) [4]: 100%
- Population Pyknosed Nuclei (%) [4]: 8.86% and 11.45%
- Population Tubulin-Different-Phenotype (%) [4]: 1.43% and 0.52%
- Total Cell Count [4]: 542 and 227
- Population Apoptotic (%) [5]: 46.05% and 40.48%
- Population Fragmented Nuclei (%) [5]: 3.37% and 3.16%
- Population Healthy Nuclei (%) [5]: 89.31% and 83.54%
- Population Hoechst High Intensity Objects (%) [5]: 0%
- Population Membrane Permeable-Phenotype (%) [5]: 1.29% and 1.14%
- Population Mitochondria Different-Phenotype (%) [5]: 0.11% and 2.65%
- Population Mitotic Cells (%) [5]: 53.95% and 59.52%
- Population Normal (%) [5]: 100%
- Population Pyknosed Nuclei (%) [5]: 7.32% and 13.29%
- Population Tubulin-Different-Phenotype (%) [5]: 0.32% and 0%
- Population Apoptotic (%) [6]: 40% and 47.5%
- Population Fragmented Nuclei (%) [6]: 2.52% and 1.99%
- Population Healthy Nuclei (%) [6]: 89.1% and 88.09%
- Population Hoechst High Intensity Objects (%) [6]: 0%
- Population Membrane Permeable-Phenotype (%) [6]: 0.47% and 3.66%
- Population Mitochondria Different-Phenotype (%) [6]: 0% and 0.85%
- Population Mitotic Cells (%) [6]: 60% and 52.5%
- Population Normal (%) [6]: 100%
- Population Pyknosed Nuclei (%) [6]: 8.39% and 9.93%
- Population Tubulin-Different-Phenotype (%) [6]: 0.82% and 1.13%
- Total Cell Count [6]: 954 and 403

Structure (SMILES): Cc1cc(NC(=O)c2cccc(NC(=O)/C=C/CN(C)C)c2)ccc1Nc1nccc(-c2cccnc2)n1
- Population Apoptotic (%) [1]: 27.59% and 30.56%
- Population Fragmented Nuclei (%) [1]: 1.96% and 1.23%
- Population Healthy Nuclei (%) [1]: 90.93% and 76.69%
- Population Hoechst High Intensity Objects (%) [1]: 0%
- Population Membrane Permeable-Phenotype (%) [1]: 0.54% and 4%
- Population Mitochondria Different-Phenotype (%) [1]: 0% and 11.2%
- Population Mitotic Cells (%) [1]: 72.41% and 69.44%
- Population Normal (%) [1]: 100%
- Population Tubulin-Different-Phenotype (%) [1]: 1.35% and 1.6%
- Total Cell Count [1]: 408 and 163
- Population Apoptotic (%) [2]: 30.59% and 26%
- Population Fragmented Nuclei (%) [2]: 2.2% and 3.08%
- Population Healthy Nuclei (%) [2]: 71.07% and 58.46%
- Population Hoechst High Intensity Objects (%) [2]: 0%
- Population Membrane Permeable-Phenotype (%) [2]: 61.06% and 84.21%
- Population Mitotic Cells (%) [2]: 69.41% and 74%
- Population Normal (%) [2]: 100%
- Population Pyknosed Nuclei (%) [2]: 26.73% and 38.46%
- Population Tubulin-Different-Phenotype (%) [2]: 71.68% and 55.26%
- Total Cell Count [2]: 318 and 130
- Population Apoptotic (%) [3]: 35.71% and 38.71%
- Population Fragmented Nuclei (%) [3]: 1.26% and 5.24%
- Population Healthy Nuclei (%) [3]: 91.2% and 80%
- Population Hoechst High Intensity Objects (%) [3]: 0%
- Population Membrane Permeable-Phenotype (%) [3]: 0.79% and 4.17%
- Population Mitotic Cells (%) [3]: 64.29% and 61.29%
- Population Normal (%) [3]: 100%
- Population Pyknosed Nuclei (%) [3]: 7.54% and 14.76%
- Population Tubulin-Different-Phenotype (%) [3]: 0.79% and 1.19%
- Total Cell Count [3]: 557 and 210
- Population Apoptotic (%) [4]: 56.85% and 76.53%
- Population Fragmented Nuclei (%) [4]: 2.51% and 3.51%
- Population Hoechst High Intensity Objects (%) [4]: 0.31% and 0%
- Population Membrane Permeable-Phenotype (%) [4]: 25.44% and 41.67%
- Population Mitochondria Different-Phenotype (%) [4]: 21.93% and 41.67%
- Population Mitotic Cells (%) [4]: 43.15% and 23.47%
- Population Normal (%) [4]: 99.69% and 100%
- Population Pyknosed Nuclei (%) [4]: 61.76% and 85.96%
- Population Tubulin-Different-Phenotype (%) [4]: 54.39% and 58.33%
- Total Cell Count [4]: 320 and 114
- Population Apoptotic (%) [5]: 41.94% and 59.02%
- Population Fragmented Nuclei (%) [5]: 4.41% and 6.54%
- Population Healthy Nuclei (%) [5]: 86.07% and 73.53%
- Population Hoechst High Intensity Objects (%) [5]: 0% and 0.33%
- Population Membrane Permeable-Phenotype (%) [5]: 0.6% and 3.11%
- Population Mitochondria Different-Phenotype (%) [5]: 0% and 7.56%
- Population Mitotic Cells (%) [5]: 58.06% and 40.98%
- Population Normal (%) [5]: 100% and 99.67%
- Population Pyknosed Nuclei (%) [5]: 9.53% and 19.93%
- Population Tubulin-Different-Phenotype (%) [5]: 1.67% and 0.89%
- Population Apoptotic (%) [6]: 92.36% and 96.04%
- Population Fragmented Nuclei (%) [6]: 3.57% and 4%
- Population Healthy Nuclei (%) [6]: 7.14% and 15.2%
- Population Hoechst High Intensity Objects (%) [6]: 0%
- Population Mitotic Cells (%) [6]: 7.64% and 3.96%
- Population Normal (%) [6]: 100%
- Population Pyknosed Nuclei (%) [6]: 89.29% and 80.8%
- Total Cell Count [6]: 308 and 125

Structure (SMILES): O=C(Nc1cc(C(F)(F)F)ccc1N1CCCCC1)c1ccncc1
- Population Apoptotic (%) [1]: 66.67% and 37.5%
- Population Fragmented Nuclei (%) [1]: 2.62% and 1.94%
- Population Healthy Nuclei (%) [1]: 90.31% and 82.58%
- Population Hoechst High Intensity Objects (%) [1]: 0%
- Population Membrane Permeable-Phenotype (%) [1]: 1.74% and 3.12%
- Population Mitochondria Different-Phenotype (%) [1]: 0% and 2.34%
- Population Mitotic Cells (%) [1]: 33.33% and 62.5%
- Population Normal (%) [1]: 100%
- Population Pyknosed Nuclei (%) [1]: 7.07% and 15.48%
- Population Tubulin-Different-Phenotype (%) [1]: 1.16% and 0.78%
- Total Cell Count [1]: 382 and 155
- Population Apoptotic (%) [2]: 32.65% and 31.25%
- Population Fragmented Nuclei (%) [2]: 1.78% and 5.19%
- Population Healthy Nuclei (%) [2]: 87.31% and 74.03%
- Population Hoechst High Intensity Objects (%) [2]: 0%
- Population Membrane Permeable-Phenotype (%) [2]: 2.81% and 6.14%
- Population Mitotic Cells (%) [2]: 67.35% and 68.75%
- Population Normal (%) [2]: 100%
- Population Pyknosed Nuclei (%) [2]: 10.91% and 20.78%
- Population Tubulin-Different-Phenotype (%) [2]: 6.89% and 7.89%
- Total Cell Count [2]: 449 and 154
- Population Apoptotic (%) [3]: 24.39% and 47.37%
- Population Fragmented Nuclei (%) [3]: 2.34% and 1.57%
- Population Healthy Nuclei (%) [3]: 89.65% and 88.48%
- Population Hoechst High Intensity Objects (%) [3]: 0%
- Population Membrane Permeable-Phenotype (%) [3]: 0.65% and 1.78%
- Population Mitochondria Different-Phenotype (%) [3]: 0.22% and 4.73%
- Population Mitotic Cells (%) [3]: 75.61% and 52.63%
- Population Normal (%) [3]: 100%
- Population Pyknosed Nuclei (%) [3]: 8.01% and 9.95%
- Population Tubulin-Different-Phenotype (%) [3]: 1.09% and 0.59%
- Total Cell Count [3]: 512 and 191
- Population Apoptotic (%) [4]: 35.62% and 25.81%
- Population Fragmented Nuclei (%) [4]: 1.19% and 3.28%
- Population Healthy Nuclei (%) [4]: 86.37% and 79.78%
- Population Hoechst High Intensity Objects (%) [4]: 0%
- Population Membrane Permeable-Phenotype (%) [4]: 1.18% and 2.05%
- Population Mitotic Cells (%) [4]: 64.38% and 74.19%
- Population Normal (%) [4]: 100%
- Population Pyknosed Nuclei (%) [4]: 12.44% and 16.94%
- Population Tubulin-Different-Phenotype (%) [4]: 5.13% and 1.37%
- Population Apoptotic (%) [5]: 36.36% and 35.71%
- Population Fragmented Nuclei (%) [5]: 3.47% and 3.02%
- Population Healthy Nuclei (%) [5]: 86.98% and 88.52%
- Population Hoechst High Intensity Objects (%) [5]: 0%
- Population Membrane Permeable-Phenotype (%) [5]: 1% and 4.1%
- Population Mitochondria Different-Phenotype (%) [5]: 0.37% and 3.75%
- Population Mitotic Cells (%) [5]: 63.64% and 64.29%
- Population Normal (%) [5]: 100%
- Population Pyknosed Nuclei (%) [5]: 9.54% and 8.46%
- Population Tubulin-Different-Phenotype (%) [5]: 1.37% and 2.05%
- Total Cell Count [5]: 922 and 331
- Population Apoptotic (%) [6]: 47.54% and 53.06%
- Population Fragmented Nuclei (%) [6]: 2.11% and 4.76%
- Population Healthy Nuclei (%) [6]: 86.22% and 78.57%
- Population Hoechst High Intensity Objects (%) [6]: 0.19% and 0%
- Population Membrane Permeable-Phenotype (%) [6]: 1.66% and 1.73%
- Population Mitotic Cells (%) [6]: 52.46% and 46.94%
- Population Normal (%) [6]: 99.81% and 100%
- Population Pyknosed Nuclei (%) [6]: 11.67% and 16.67%
- Population Tubulin-Different-Phenotype (%) [6]: 4.55% and 3.03%
